# Laboratory results from ChEMBL document CHEMBL1208778, “Synthesis and anti-cancer activity of chalcone linked imidazolones” (2010).
# Columns and labels:
# Format in all cases: functional
# NCI-H522 = assay: Growth inhibition of human NCI-H522 cells
# How it was run: (§1)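 Five-dose testing was run within the NCI (Bethesda) in vitro Anticancer Screen Program on a panel of 53 human tumour cell lines from nine cancer types. Growth inhibition is reported as GI50.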
# OVCAR-5 = assay: Growth inhibition of human OVCAR5 cells; how it was run: as §1
# SNB-19 = assay: Growth inhibition of human SNB19 cells
# How it was run: (§2)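 Compounds that passed a preliminary screen were tested at five doses in the NCI (Bethesda) in vitro Anticancer Screen Program against a 53-line human tumour panel spanning leukemia, lung, colon, CNS, melanoma, ovarian, renal, prostate and breast. Growth inhibition is reported as GI50.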
# UO-31 = assay: Growth inhibition of human UO31 cells; how it was run: as §2
# MCF7 [1] = assay: Cell cycle arrest in human MCF7 cells assessed as accumulation at G0 phase at 30 uM after 24 hrs by FACS analysis
# How it was run: (§3)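 MCF-7 cells were treated at 30 µM for 24 h alongside a DMSO control. Fractions in G0, G1, S and G2/M phases were measured by FACS, and values are means of three experiments.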
# SF-539 = assay: Growth inhibition of human SF539 cells; how it was run: as §1
# MDA-MB-435 = assay: Growth inhibition of human MDA-MB-435 cells; how it was run: as §1
# BT-549 = assay: Growth inhibition of human BT549 cells; how it was run: as §1
# SN12C = assay: Growth inhibition of human SN12C cells; how it was run: as §2
# HCT-116 = assay: Growth inhibition of human HCT116 cells; how it was run: as §1
# A498 = assay: Growth inhibition of human A498 cells; how it was run: as §1
# OVCAR-3 = assay: Growth inhibition of human OVCAR-3 cells; how it was run: as §1
# SK-MEL-28 = assay: Growth inhibition of human SK-MEL-28 cells; how it was run: as §1
# KM12 = assay: Growth inhibition of human KM12 cells; how it was run: as §1
# K562 = assay: Growth inhibition of human K562 cells; how it was run: as §1
# 786-0 = assay: Growth inhibition of human 786-0 cells; how it was run: as §1
# T47D = assay: Growth inhibition of human T47D cells; how it was run: as §2
# SK-MEL-2 = assay: Growth inhibition of human SK-MEL-2 cells; how it was run: as §1
# LOX IMVI = assay: Growth inhibition of human LOXIMVI cells; how it was run: as §1
# SK-MEL-5 = assay: Growth inhibition of human SK-MEL-5 cells; how it was run: as §1
# MCF7 [2] = assay: Cell cycle arrest in human MCF7 cells assessed as accumulation at G2/M phase at 30 uM after 24 hrs by FACS analysis; how it was run: as §3
# COLO 205 = assay: Growth inhibition of human COLO205 cells; how it was run: as §1
# MCF7 [3] = assay: Cell cycle arrest in human MCF7 cells assessed as accumulation at G1 phase at 30 uM after 24 hrs by FACS analysis; how it was run: as §3
# UACC-257 = assay: Growth inhibition of human UACC257 cells; how it was run: as §2
# RXF 393 = assay: Growth inhibition of human RXF393 cells; how it was run: as §1
# SK-OV-3 = assay: Growth inhibition of human SKOV3 cells; how it was run: as §2
# [4] = Growth inhibition of human RPMI8266 cells; how it was run: as §1
# MCF7 [5] = assay: Cell cycle arrest in human MCF7 cells assessed as accumulation at S phase at 30 uM after 24 hrs by FACS analysis; how it was run: as §3
# MCF7 [6] = assay: Growth inhibition of human MCF7 cells; how it was run: as §1
# NCI-H460 = assay: Growth inhibition of human NCI-H460 cells; how it was run: as §1
# UACC-62 = assay: Growth inhibition of human UACC62 cells; how it was run: as §2
# ACHN = assay: Growth inhibition of human ACHN cells; how it was run: as §1
# HCC 2998 = assay: Growth inhibition of human HCC2998 cells; how it was run: as §1
# PC-3 = assay: Growth inhibition of human PC3 cells; how it was run: as §1
# SNB-75 = assay: Growth inhibition of human SNB75 cells; how it was run: as §2
# NCI/ADR-RES = assay: Growth inhibition of human NCI/ADR-RES cells; how it was run: as §1
# NCI-H23 = assay: Growth inhibition of human NCI-H23 cells; how it was run: as §1
# MDA-MB-231 = assay: Growth inhibition of human MDA-MB-231 cells; how it was run: as §1
# SW-620 = assay: Growth inhibition of human SW620 cells; how it was run: as §2
# U-251 = assay: Growth inhibition of human U251 cells; how it was run: as §2
# HCT-15 = assay: Growth inhibition of human HCT15 cells; how it was run: as §1
# A549 = assay: Growth inhibition of human A549 cells; how it was run: as §1
# NCI-H226 = assay: Growth inhibition of human NCI-H226 cells; how it was run: as §1
# M14 = assay: Growth inhibition of human M14 cells; how it was run: as §1
# OVCAR-8 = assay: Growth inhibition of human OVCAR8 cells; how it was run: as §1
# HOP-62 = assay: Growth inhibition of human HOP62 cells; how it was run: as §1
# HT-29 = assay: Growth inhibition of human HT-29 cells; how it was run: as §1
# MCF7 [7] = assay: Cell cycle arrest in human MCF7 cells assessed as accumulation at G0 phase at 10 uM after 24 hrs by FACS analysis
# How it was run: (§4)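 MCF-7 breast carcinoma cells were exposed to 10 µM test compound for 24 h, with DMSO as the vehicle control. Cell-cycle distribution was read by FACS as the percentage of cells in G0, G1, S and G2/M.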
# MCF7 [8] = assay: Cell cycle arrest in human MCF7 cells assessed as accumulation at S phase at 10 uM after 24 hrs by FACS analysis; how it was run: as §4
# MCF7 [9] = assay: Cell cycle arrest in human MCF7 cells assessed as accumulation at G1 phase at 10 uM after 24 hrs by FACS analysis; how it was run: as §4
# TK-10 = assay: Growth inhibition of human TK10 cells; how it was run: as §2
# MCF7 [10] = assay: Cell cycle arrest in human MCF7 cells assessed as accumulation at G2/M phase at 10 uM after 24 hrs by FACS analysis; how it was run: as §4
# Malme-3M = assay: Growth inhibition of human MALME-3M cells; how it was run: as §1
# CAKI-1 = assay: Growth inhibition of human Caki1 cells; how it was run: as §1
# HOP-92 = assay: Growth inhibition of human HOP92 cells; how it was run: as §1
# SF-295 = assay: Growth inhibition of human SF295 cells; how it was run: as §1
# NCI-H322M = assay: Growth inhibition of human NCI-H322M cells; how it was run: as §1
# EKVX = assay: Growth inhibition of human EKVX cells; how it was run: as §1
# OVCAR-4 = assay: Growth inhibition of human OVCAR4 cells; how it was run: as §1
# SF-268 = assay: Growth inhibition of human SF268 cells; how it was run: as §1
# [11] = Growth inhibition of human Hs 578T cells; how it was run: as §1
smiles,measurement,setting,value
COc1ccc(-c2cn(-c3cccc(C(=O)/C=C/c4ccc(O)c(OC)c4)c3)c(=O)[nH]2)cc1,GI50,NCI-H522,3.48 µM
same,GI50,OVCAR-5,3.38 µM
same,GI50,SNB-19,5.84 µM
same,GI50,UO-31,5.19 µM
same,Activity,MCF7 [1],20.5%
same,GI50,SF-539,2.25 µM
same,GI50,MDA-MB-435,3.35 µM
same,GI50,BT-549,4.57 µM
same,GI50,SN12C,4.11 µM
same,GI50,HCT-116,1.93 µM
same,GI50,A498,3.72 µM
same,GI50,OVCAR-3,2.7 µM
same,GI50,SK-MEL-28,2.03 µM
same,GI50,KM12,1.77 µM
same,GI50,K562,2.35 µM
same,GI50,786-0,4.53 µM
same,GI50,T47D,3.6 µM
same,GI50,SK-MEL-2,5.54 µM
same,GI50,LOX IMVI,2.44 µM
same,GI50,SK-MEL-5,2.63 µM
same,Activity,MCF7 [2],9%
same,GI50,COLO 205,6.61 µM
same,Activity,MCF7 [3],54.5%
same,GI50,UACC-257,13.3 µM
same,GI50,RXF 393,5.85 µM
same,GI50,SK-OV-3,4.77 µM
same,GI50,[4],1.35 µM
same,Activity,MCF7 [5],16%
same,GI50,MCF7 [6],3.18 µM
same,GI50,NCI-H460,3.23 µM
same,GI50,UACC-62,3.96 µM
same,GI50,ACHN,3.4 µM
same,GI50,HCC 2998,2.32 µM
same,GI50,PC-3,3.05 µM
same,GI50,SNB-75,4.73 µM
same,GI50,NCI/ADR-RES,2.56 µM
same,GI50,NCI-H23,2.85 µM
same,GI50,MDA-MB-231,5.25 µM
same,GI50,SW-620,2.5 µM
same,GI50,U-251,3.45 µM
same,GI50,HCT-15,3.15 µM
same,GI50,A549,4.14 µM
same,GI50,NCI-H226,4.1 µM
same,GI50,M14,5.14 µM
same,GI50,OVCAR-8,4.97 µM
same,GI50,HOP-62,5.15 µM
same,GI50,HT-29,3.84 µM
same,Activity,MCF7 [7],2.16%
same,Activity,MCF7 [8],14%
same,Activity,MCF7 [9],57.66%
same,GI50,TK-10,6.08 µM
same,Activity,MCF7 [10],26.18%
same,GI50,Malme-3M,4.42 µM
same,GI50,CAKI-1,4.99 µM
same,GI50,HOP-92,2.96 µM
same,GI50,SF-295,13.9 µM
same,GI50,NCI-H322M,8.2 µM
same,GI50,EKVX,13.4 µM
same,GI50,OVCAR-4,6.08 µM
same,GI50,SF-268,3.4 µM
same,GI50,[11],4.25 µM
